As usually defined, the IC50 is the concentration that gives 50% inhibition. Lower therefore signals inhibition by little substance. A word on the Ki: it is a dissociation constant, usually derived from enzyme kinetics or from competition with a known ligand. High values mean lower affinity, low ones higher affinity.

Changes are numbered by the printed parent chain.

The test system of one data set is Wnt/β-catenin signaling. It is filed as cell-based. The conditions noted are these: DXMS-challenged MC3T3-E1 cells, 7 days.
The nature of data set [1]: Tissue distribution in mice after gavage. It is filed as in vivo, C57BL/6J mice. In short, it runs like this: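 Twenty male C57BL/6J mice (6 weeks, 18–20 g) were randomised into four groups: control, 1 h, 2 h and 3 h. Test compound in 0.5% CMC-Na was given once by gavage. Mice were anaesthetised at 0, 1, 2 or 3 h, and blood and organs including femur were removed. Samples were centrifuged at 20,000 × g, 4 °C, 30 min, and compound concentration was determined by LC–MS/MS.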

Another data set concerns CYPs. Conditions: phase I metabolic systems, GSH trapping.
Data set [2] concerns MC3T3-E1 cells. The data set is described as follows: Alizarin red S staining, calcification in DXMS-challenged MC3T3-E1 cells. The class given is cell-based. The conditions noted are these: DXMS-challenged (200 μmol/L) MC3T3-E1 cells, 21 days.
For data set [3], the system named is MC3T3-E1 cells. Put plainly: Cell viability. It is filed as cell-based. The conditions noted are these: for cytotoxicity towards MC3T3-E1 cells: 0–20 μmol/L, 96 h.
Data set [4] has as its system DXMS-induced osteoporotic mice. The data set is described as follows: In vivo anti-osteoporosis test in DXMS-induced osteoporotic mice. Also on record: species or system C57BL/6J mice. Conditions: for effect on weight loss induced by DXMS: five weeks. In short, it runs like this: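 Male C57BL/6J mice (6 weeks) were held SPF at 25 ± 2 °C, 50 ± 10% humidity and 12 h/12 h light/dark, with 7 days acclimatisation. They were randomised into five groups. DXMS was given i.p. at 2.5 mg/kg, five times weekly for five weeks. Test compound was dosed orally daily; PTH1–34 was given i.p. After five weeks, serum, femurs and tibias were collected. Serum ALP, OT/BGT, OPG and Col-1A1 were measured by ELISA kits. Data are mean ± SD.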

Data set [5] deals with T1, Notum (Homo sapiens, UniProt Q6P988).
T1 sequence (Q6P988 20-496): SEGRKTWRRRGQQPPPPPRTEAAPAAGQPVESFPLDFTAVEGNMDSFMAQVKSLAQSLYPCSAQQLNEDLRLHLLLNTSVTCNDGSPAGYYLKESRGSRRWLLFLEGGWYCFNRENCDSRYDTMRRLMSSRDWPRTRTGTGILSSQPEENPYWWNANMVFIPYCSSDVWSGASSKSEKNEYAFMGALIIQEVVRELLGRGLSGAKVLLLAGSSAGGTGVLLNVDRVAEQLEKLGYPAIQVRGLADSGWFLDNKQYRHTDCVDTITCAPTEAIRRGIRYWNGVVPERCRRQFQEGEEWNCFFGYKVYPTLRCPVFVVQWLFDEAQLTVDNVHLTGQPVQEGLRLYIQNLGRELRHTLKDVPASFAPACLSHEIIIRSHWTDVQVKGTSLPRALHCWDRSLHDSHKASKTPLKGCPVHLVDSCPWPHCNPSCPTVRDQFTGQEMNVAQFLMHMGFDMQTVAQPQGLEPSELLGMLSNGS
Put plainly: Notum inhibition assay, OPTS as substrate. It is filed as biochemical.

The target of data set [6] is T1, Notum. The data set is described as follows: Notum inhibition assay, DO as fluorogenic substrate. It is filed as biochemical.
The next data set concerns healthy mice. Put plainly: Toxicity test in healthy mice. The class given is in vivo, C57BL/6J mice. The conditions noted are these: 200 mg/kg oral.
The target of another data set is T2, F268G Notum (Homo sapiens, UniProt Q6P988, F268G).
T2 sequence (Q6P988 20-496 F268G): T1 sequence (Q6P988 20-496) with F249G
Put plainly: Inhibition of DO hydrolysis in F268G Notum mutant. It is filed as biochemical.

Data set [7] has as its system MC3T3-E1 cells. The data set is described as follows: ALP staining, osteoblast differentiation in DXMS-challenged MC3T3-E1 cells. The class given is cell-based. The conditions noted are these: 7 days. In short, it runs like this: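 MC3T3-E1 cells were kept in DMEM with 10% FBS and 1% penicillin–streptomycin at 37 °C under 5% CO₂. Cells were seeded at 2×10^3 cells/well and grown 24 h, then switched to inducible medium. DXMS and test compound were added together for seven days, with medium changed every two days. Cells were fixed 15 min in 4% paraformaldehyde at room temperature, PBS-washed, BCIP/NBT ALP-stained, imaged and quantified.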

For data set [8] the following is noted: cited from earlier work.
Setting [9] is: 5-MP 20 and 40 mg/kg oral daily, PTH 100 μg/kg/day i.p.
The mark [10] stands for this setting: distal and mid-femur, vs DXMS-challenged mice.
[11] abbreviates: distal femur, DXMS-challenged mice.
Where [12] appears, read: IC50 (DO as probe), Notum-catalyzed DO hydrolysis.

On to `COc1c2ccoc2cc2oc(=O)ccc12` [5-MP, 5-methoxypsoralen], for which the “mRNA levels of Notum, GSK3β, β-catenin, OPN and RUNX2” value with Wnt/β-catenin signaling is listed as “significantly reversed the abnormal mRNA levels”. The compound also returned a concentration at 2 h in data set [1] (male, C57BL/6J, mouse, femur, po, 40 mg/kg) of 8.3 nM. This compound had a concentration at 3 h in data set [1] (male, C57BL/6J, mouse, plasma, po, 40 mg/kg) of 44.6 nM. Besides, the tissue distribution result in [1] (single oral dose 40 mg/kg, mice) is “high exposure in the plasma and the liver”. The “formation of reactive intermediates” value in the data set with CYPs is given as “did not detect reactive intermediates”. In the data set on MC3T3-E1 cells [2], the “effect on intracellular calcification (ARS staining)” value is recorded as “significantly reversed the intracellular calcium loss”. In addition, the “cytotoxicity towards MC3T3-E1 cells” value in the data set with MC3T3-E1 cells [3] is reported as “weak cytotoxicity”. The “effect on weight loss induced by DXMS” value in [4] (setting [9]) is “neither PTH (positive control for osteoporosis) nor 5-MP (20 and 40 mg/kg) could significantly reverse the weight loss”. Moreover, the “serum levels of osteogenic markers (ALP, OT/BGT, OPG, Col-1A1)” value in [4] (5-MP 20 and 40 mg/kg oral daily, PTH 100 μg/kg/day i.p., vs DXMS) is “substantially increased”. In data set [4] (setting [10]), the “bone volume fraction (BV/TV) and bone mineral density (BMD)” value is “significantly enhanced”; the “trabecular and cortical bone thickness (micro-CT)” value is recorded as “significantly improved”. In data set [4] (setting [11]), the “immunofluorescence signals of Notum in cortical bone tissues” value was “significantly decreased” and the “immunofluorescence signals of Notum in marrow cavity” value is on record as “hardly decrease”. Further, the “new bone formation (double labeling)” value in data set [4] (tibia, vs DXMS-challenged group) is “active new bone formation”. Moreover, on Notum [5], the midpoint of inhibition, the IC50, lay at 11.2 ± 0.6 nM and the Ki was determined as 15.1 nM. The inhibition manner result on Notum [5] (inhibition kinetics, OPTS hydrolysis) is “competitive”. Moreover, at Notum [6], the Ki is 23.5 nM. The same compound yielded an IC50 at Notum [6] (setting [12]) of 18.7 ± 2.08 nM. In addition, the inhibition manner entry at Notum [6] (inhibition kinetics, DO hydrolysis) was “competitive”. For the same compound, in the data set on healthy mice (14 consecutive days, mice), the “organ injury (H&E, pathological examination)” value is “no organ injury was observed” and the overall mortality rate came out at 0%. For the same compound, in the data set with healthy mice (14 days, vs control), the “serological indicators of organ injury (ALT, AST, CK, CREA)” value is on record as “no significant difference”; the “serum levels of TC and TG” value is recorded as “decreased”; the spleen coefficient result was “slight decline”. Further, the organ coefficient result with healthy mice (14 days, vs control, except spleen) is listed as “no significant difference”. In addition, half-maximal inhibition against F268G Notum (IC50) required 1210 nM. The “effect on ALP levels (osteoblast differentiation)” value in the data set on MC3T3-E1 cells [7] was “dose-dependently mitigate the reduced ALP levels”. For the same compound, the “half-life (t1/2)” value in [8] was 4.21 h.
Turning to `COc1c2occc2cc2ccc(=O)oc12` [8-Methoxypsoralen], half-maximal inhibition at Notum [6] (IC50) was put at 9450 ± 1380 nM.
As for `O=c1oc2cc(O)ccc2c2oc3cc(O)ccc3c12` [Coumestrol], at Notum [6], the IC50 was determined as 12800 ± 2440 nM.
As for `C[C@@H]1C[C@H]2[C@@H]3CCC4=CC(=O)C=C[C@]4(C)[C@@]3(F)[C@@H](O)C[C@]2(C)[C@@]1(O)C(=O)CO` [DXMS, dexamethasone, reference compound], the cells diminished entry in the data set on MC3T3-E1 cells [3] (200 μmol/L) was “approximately 50%”.
For the compound `O=c1ccc2ccc3occc3c2o1` [Isopsoralen], in the data set on CYPs, the “formation of reactive intermediates” value is “metabolically bioactivated by CYPs to generate reactive intermediates”. Also, in the data set with MC3T3-E1 cells [3], the “cytotoxicity towards MC3T3-E1 cells” value was “weak cytotoxicity”. For the same compound, on Notum [5], it took 71.9 ± 11 nM to reach half-maximal inhibition (IC50). This compound also showed an IC50 at Notum [6] (setting [12]) of 72.7 ± 5.03 nM. Moreover, in the data set with healthy mice (14 consecutive days, mice), the body weight result is reported as “significantly decreased”; the death of mice entry is reported as “the mice began to die”; the “organ injury (H&E, pathological examination)” value is reported as “varying degrees of organ injury”. Moreover, in the data set on healthy mice (14 days, vs control), the “organ coefficients of the heart, liver and kidney” value is “remarkably elevated”; the “serum levels of AST and ALT” value was “elevated”; the “serum levels of CK, UREA and TG” value is reported as “decrease”. Also, the “effect on ALP levels (osteoblast differentiation)” value in the data set on MC3T3-E1 cells [7] is “relatively weak”.
With `O=c1ccc2cc3ccoc3cc2o1` [Psoralen], the “cytotoxicity towards MC3T3-E1 cells” value in the data set on MC3T3-E1 cells [3] is reported as “weak cytotoxicity”. On Notum [5], half-maximal inhibition (IC50) required 99.9 ± 10.8 nM. On Notum [6] (setting [12]), this compound registered an IC50 of 108 ± 10.4 nM. Moreover, in the data set on healthy mice (14 consecutive days, mice), the body weight result is given as “decreased significantly”; the death of mice result is “no death was observed”; the “organ injury (H&E, pathological examination)” value is recorded as “varying degrees of organ injury”. Also, in the data set on healthy mice (14 days, vs control), the “organ coefficients of the heart, liver and kidney” value is given as “remarkably elevated”; the “serum levels of ALP, CREA, UREA and TG” value is reported as “elevate”; the “serum levels of AST and ALT” value is given as “elevated”. Also, the “effect on ALP levels (osteoblast differentiation)” value in the data set with MC3T3-E1 cells [7] is reported as “relatively weak”.
For “PTH: parathyroid hormone 1–34, positive drug for treating osteoporosis (SVSEIQLMHNLGKHLNSMERVEWLRKKLQDVHNF; Parathyroid hormone; UniProt P01270 32-65, looked up, fragment) [reference compound]”, the “effect on weight loss induced by DXMS” value in data set [4] (setting [9]) is “neither PTH (positive control for osteoporosis) nor 5-MP (20 and 40 mg/kg) could significantly reverse the weight loss”.

Source of the values: article PMC12399195 (Acta Pharmaceutica Sinica. B, 2025).
